Results as given in ChEMBL document CHEMBL3862004, “A Cyclic Tetrapeptide ("Cyclodal") and Its Mirror-Image Isomer Are Both High-Affinity μ Opioid Receptor Antagonists” (J Med Chem, 2016).
pIC50, pKi: −log10 of the molar value. The source made the active and inactive calls. The rule behind the calls is not given here.

What was measured:
[1] = Metabolic stability in rat plasma assessed as compound remaining at 37 degC measured after 15 mins by reverse-phase HPLC analysis
[2] = target: Delta-type opioid receptor (Rattus norvegicus, UniProt P33533); test: Displacement of [3H]DSLET from DOR in rat brain membrane measured after 2 hrs; assay type: cell membranes
Sequence of Delta-type opioid receptor (P33533 whole entry): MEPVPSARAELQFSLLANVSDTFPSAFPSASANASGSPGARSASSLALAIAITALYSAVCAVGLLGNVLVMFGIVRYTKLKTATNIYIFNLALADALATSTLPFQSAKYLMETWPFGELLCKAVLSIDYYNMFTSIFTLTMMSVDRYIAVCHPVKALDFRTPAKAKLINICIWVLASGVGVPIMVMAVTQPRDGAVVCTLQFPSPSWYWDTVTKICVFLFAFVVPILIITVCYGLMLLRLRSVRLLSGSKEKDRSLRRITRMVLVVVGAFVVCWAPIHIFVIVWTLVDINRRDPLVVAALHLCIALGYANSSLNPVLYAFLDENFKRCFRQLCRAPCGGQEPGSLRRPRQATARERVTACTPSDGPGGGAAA

[3] = target: Kappa-type opioid receptor (Cavia porcellus, UniProt P41144); test: Displacement of [3H]U69,593 from KOR in guinea pig brain membrane measured after 2 hrs; assay type: cell membranes
Sequence of Kappa-type opioid receptor (P41144 whole entry): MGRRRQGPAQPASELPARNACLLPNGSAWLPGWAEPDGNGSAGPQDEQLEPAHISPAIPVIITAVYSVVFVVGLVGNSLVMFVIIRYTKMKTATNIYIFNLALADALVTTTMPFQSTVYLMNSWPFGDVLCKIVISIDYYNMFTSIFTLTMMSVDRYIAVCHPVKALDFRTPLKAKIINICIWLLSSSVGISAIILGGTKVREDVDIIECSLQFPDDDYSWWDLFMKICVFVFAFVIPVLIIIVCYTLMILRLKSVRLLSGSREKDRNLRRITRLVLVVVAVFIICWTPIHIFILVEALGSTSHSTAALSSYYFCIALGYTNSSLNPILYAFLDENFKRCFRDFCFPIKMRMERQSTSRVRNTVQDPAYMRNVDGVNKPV
Outline: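 Guinea pig brain membranes incubated 2 h at 0 °C with 0.80 nM [3H]U69,593. […] Values are the mean of three to four determinations ± SEM.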

Rattus norvegicus = organism: Rattus norvegicus; test: Selectivity ratio of Ki for DOR in rat brain membrane to Ki for MOR in rat brain membrane; assay type: cell membranes
Mu-type opioid receptor [4] = target: Mu-type opioid receptor (Rattus norvegicus, UniProt P33535); test: Displacement of [3H]DAMGO from MOR in rat brain membrane measured after 2 hrs; assay type: cell membranes
Sequence of Mu-type opioid receptor (Rattus norvegicus, UniProt P33535) (P33535 whole entry): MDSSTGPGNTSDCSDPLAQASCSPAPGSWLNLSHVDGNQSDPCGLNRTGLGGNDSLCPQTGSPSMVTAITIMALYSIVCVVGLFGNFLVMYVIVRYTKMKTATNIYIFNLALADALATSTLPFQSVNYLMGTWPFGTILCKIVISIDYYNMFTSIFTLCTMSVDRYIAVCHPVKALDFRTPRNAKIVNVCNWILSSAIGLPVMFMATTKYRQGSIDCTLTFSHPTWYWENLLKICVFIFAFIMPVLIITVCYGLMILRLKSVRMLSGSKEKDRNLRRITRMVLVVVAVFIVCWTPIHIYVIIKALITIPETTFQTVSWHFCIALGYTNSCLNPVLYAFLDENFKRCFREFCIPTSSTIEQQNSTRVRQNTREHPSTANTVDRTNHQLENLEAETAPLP

[5] = Selectivity ratio of Ki for KOR in guinea pig brain membrane to Ki for MOR in rat brain membrane; assay type: cell membranes
[6] = target: Kappa-type opioid receptor (Cavia porcellus) (UniProt P41144); test: Antagonist activity at KOR in guinea pig ileum assessed as inhibition of U50,488-induced muscle contractions
Sequence of Kappa-type opioid receptor (Cavia porcellus) (P41144 whole entry): as the sequence (P41144 whole entry) above

[7] = target: Mu-type opioid receptor (Cavia porcellus) (UniProt P97266); test: Antagonist activity at MOR in guinea pig ileum assessed as inhibition of TAPP-induced muscle contractions
Sequence of Mu-type opioid receptor (Cavia porcellus) (P97266 whole entry): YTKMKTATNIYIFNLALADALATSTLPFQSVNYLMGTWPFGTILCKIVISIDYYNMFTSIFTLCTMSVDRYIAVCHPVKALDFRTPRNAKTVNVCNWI
Outline: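 Guinea pig ileum preparation. Ke was derived from the ratio of TAPP IC50 with and without a fixed antagonist concentration. Mean of three to four determinations ± SEM.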

[8] = target: Delta-type opioid receptor (Mus musculus) (UniProt P32300); test: Partial agonist activity at delta opioid receptor in mouse vas deferens assessed as inhibition of electrically-stimulated muscle contraction
Sequence of Delta-type opioid receptor (Mus musculus) (P32300 whole entry): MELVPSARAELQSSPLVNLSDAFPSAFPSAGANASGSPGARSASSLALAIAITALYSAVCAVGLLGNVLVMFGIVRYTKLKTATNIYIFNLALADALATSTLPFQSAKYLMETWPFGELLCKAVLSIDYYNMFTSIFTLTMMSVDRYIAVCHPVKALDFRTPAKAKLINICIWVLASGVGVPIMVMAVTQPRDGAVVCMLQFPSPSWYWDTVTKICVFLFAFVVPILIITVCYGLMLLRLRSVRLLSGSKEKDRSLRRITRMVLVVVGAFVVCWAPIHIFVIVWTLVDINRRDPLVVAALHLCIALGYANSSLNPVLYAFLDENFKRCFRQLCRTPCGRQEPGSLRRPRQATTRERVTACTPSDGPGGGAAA
Outline: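 Mouse vas deferens preparation. A [Leu5]enkephalin dose–response curve was run on each preparation as standard, and test IC50 values were normalised to it. Mean of three to four determinations ± SEM.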

[9] = AUC in CD-1 mouse plasma at 2 mg/kg, iv by LC-MS/MS analysis; assay type: ADME, organism-based
Outline: (§1)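 Male CD1 mice (27 g) given 2 mg/kg iv in saline; brain and plasma sampled at 5, 15, 30, 60, 120 and 240 min. Brain homogenised in PBS pH 7.4, plasma proteins precipitated with acetonitrile/methanol (1:1). Quantitation by LC–MS/MS against internal standard, with standard curves extracted from brain homogenate and fitted by 1/x-weighted linear regression. AUCs were taken from concentration–time curves.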

[10] = AUC in CD-1 mouse brain at 2 mg/kg, iv by LC-MS/MS analysis; assay type: ADME, organism-based; conditions: in vivo; outline: as §1
[11] = Metabolic stability in rat plasma at 37 degC measured up to 48 hrs by reverse-phase HPLC analysis; assay type: ADME, cell-free
Outline: (§2)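 Peptide at 0.5 mg/mL in 0.01 M phosphate buffer pH 7.4 mixed 1:1 with rat plasma supernatant and incubated at 37 °C. Samples taken at 0, 5, 10, 15, 30 min and 1, 2, 3, 24, 48 h, quenched with acetonitrile and 2% TFA/water. Analysed by reversed-phase C18 HPLC; peak areas expressed as percent of initial.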

[12] = Cmax in CD-1 mouse brain at 2 mg/kg, iv measured after 30 mins by LC-MS/MS analysis; assay type: ADME, organism-based; set-up: dose 2 mg/kg, route intravenous; outline: as §1
Mu-type opioid receptor [13] = target: Mu-type opioid receptor (Cavia porcellus, UniProt P97266); test: Agonist activity at MOR in guinea pig ileum assessed as inhibition of electrically-stimulated muscle contractions
Sequence of Mu-type opioid receptor (Cavia porcellus, UniProt P97266) (P97266 whole entry): as the sequence (P97266 whole entry) above
Outline: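 Isolated guinea pig ileum preparation; each preparation received a [Leu⁵]enkephalin standard dose–response curve. IC50 values came from concentration–response curves and were normalized to that standard. Values are the mean of three to four determinations ± SEM.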

[14] = Metabolic stability in rat plasma assessed as compound degradation at 37 degC measured after 2 hrs by reverse-phase HPLC analysis; assay type: ADME, cell-free; conditions: read-out: Drug degradation; outline: as §2

CC(C)C[C@H](NC(=O)[C@H](Cc1ccccc1)NC(=O)CNC(=O)CNC(=O)[C@@H](N)Cc1ccc(O)cc1)C(=O)O [ENKEPHALIN]
remaining at 0.25 h [1]: < 15%

Cc1cc(O)cc(C)c1C[C@@H]1NC(=O)C[C@H](CCCCN)NC(=O)[C@H](Cc2ccccc2)NC(=O)[C@@H](CCCNC(=N)N)NC1=O
pKi [2]: 7.78 | pKi [3]: 9.10 | Ratio Ki (Rattus norvegicus): 135 | pKi (Mu-type opioid receptor [4]): 9.91 | Ratio Ki [5]: 6 | Ke [6]: 18.2 nM | Ke [7]: 10.5 nM

Cc1cc(O)cc(C)c1C[C@@H]1NC(=O)C(CCCN)NC(=O)[C@H](Cc2ccccc2)NC(=O)[C@@H](CCCNC(=N)N)NC1=O (stereo partly drawn)
Activity [8]: Active | Ke [7]: 16.8 nM

Cc1cc(O)cc(C)c1C[C@@H]1NC(=O)[C@H](CCCCN)NC(=O)[C@H](Cc2ccccc2)NC(=O)[C@@H](CCCNC(=N)N)NC1=O
AUC [9]: 0.505 ng·h/mL | AUC [10]: 0.052 µg·min/g | Stability [11]: Stable | Cmax [12]: 0.6 ng/g

Cc1cc(O)cc(C)c1C[C@@H]1NC[C@H](CCCCN)NC(=O)[C@H](Cc2ccccc2)NC(=O)[C@@H](CCCNC(=N)N)NC1=O
pIC50 (Mu-type opioid receptor [13]): 5.60 | Activity [8]: Active | Ratio Ki (Rattus norvegicus): 47 | Ratio Ki [5]: 7

Cc1cc(O)cc(C)c1C[C@@H]1NC(=O)[C@H](CCCCN)NC(=O)[C@H](Cc2ccccc2)NC(=O)[C@@H](CCCNC(N)=O)NC1=O
Ratio Ki (Rattus norvegicus): 52 | Ratio Ki [5]: 165

C[C@@H](O)[C@H](NC(=O)[C@H]1NC(=O)[C@H]([C@@H](C)O)NC(=O)[C@H](CCCN)NC(=O)[C@@H](Cc2c[nH]c3ccccc23)NC(=O)[C@H](Cc2ccc(O)cc2)NC(=O)[C@@H](NC(=O)[C@H](N)Cc2ccccc2)CSSC1(C)C)C(N)=O
pKi [2]: 6.59 | Activity [8]: Active | metabolised at 2 h [14]: 25% | pKi [3]: 4.83

CCCC[C@@H]1NC(=O)[C@H](Cc2ccccc2)NC(=O)[C@@H](CCCNC(=N)N)NC(=O)[C@H](Cc2c(C)cc(O)cc2C)NC1=O
Activity [8]: Active

Cc1cc(O)cc(C)c1C[C@@H]1NC(=O)[C@H](CCCCN)NC(=O)[C@H](Cc2ccccc2)NC(=O)[C@@H](CCCCNC(=N)N)NC1=O
Activity [8]: Active | Ratio Ki (Rattus norvegicus): 25 | Ratio Ki [5]: 23
